Assay results from ChEMBL document CHEMBL3102751, “Cholinesterase inhibitory activity versus aromatic core multiplicity: a facile green synthesis and molecular docking study of novel piperidone embedded thiazolopyrimidines” (Bioorg Med Chem, 2014).

Assays:
[1] = Selectivity ratio of IC50 for Electrophorus electricus acetylcholinesterase to IC50 for equine serum butyrylcholinesterase
Cholinesterase = Cholinesterase (Equus caballus, UniProt P81908); test: Inhibition of equine serum butyrylcholinesterase using S-butyrylthiocholine chloride as substrate preincubated for 15 mins followed by substrate addition measured for 30 mins by Ellman's method
Chain of Cholinesterase (P81908 whole entry): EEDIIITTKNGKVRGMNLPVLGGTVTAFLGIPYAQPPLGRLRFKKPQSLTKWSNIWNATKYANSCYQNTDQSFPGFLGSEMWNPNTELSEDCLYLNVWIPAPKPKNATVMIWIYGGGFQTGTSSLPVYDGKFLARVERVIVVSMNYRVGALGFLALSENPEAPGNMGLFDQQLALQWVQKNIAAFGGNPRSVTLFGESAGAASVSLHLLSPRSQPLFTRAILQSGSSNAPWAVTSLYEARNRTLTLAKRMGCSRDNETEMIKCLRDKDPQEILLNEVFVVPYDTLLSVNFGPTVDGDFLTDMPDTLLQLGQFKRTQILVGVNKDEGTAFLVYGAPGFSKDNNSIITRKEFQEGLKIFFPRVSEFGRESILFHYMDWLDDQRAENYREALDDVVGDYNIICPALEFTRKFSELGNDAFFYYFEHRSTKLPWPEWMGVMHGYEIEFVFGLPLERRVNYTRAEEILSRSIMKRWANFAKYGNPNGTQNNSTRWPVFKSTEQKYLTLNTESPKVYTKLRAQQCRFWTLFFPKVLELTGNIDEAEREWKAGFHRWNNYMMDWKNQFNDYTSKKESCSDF
Procedure, shortened: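 Modified Ellman assay in 0.1 M sodium phosphate buffer, pH 8. Samples were prepared in DMSO, with 1% DMSO in the final mix. Equine serum BChE was incubated with sample for 15 min at 25 °C. 10 mM DTNB stock was then added, followed by 14 mM S-butyrylthiocholine chloride stock. Absorbance at 412 nm was read for 30 min, and % inhibition was calculated relative to control.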

Acetylcholinesterase = Acetylcholinesterase (Electrophorus electricus, UniProt O42275); test: Inhibition of Electrophorus electricus acetylcholinesterase using acetylthiocholine iodide as substrate preincubated for 15 mins followed by substrate addition measured for 30 mins by Ellman's method
Chain of Acetylcholinesterase (O42275 whole entry): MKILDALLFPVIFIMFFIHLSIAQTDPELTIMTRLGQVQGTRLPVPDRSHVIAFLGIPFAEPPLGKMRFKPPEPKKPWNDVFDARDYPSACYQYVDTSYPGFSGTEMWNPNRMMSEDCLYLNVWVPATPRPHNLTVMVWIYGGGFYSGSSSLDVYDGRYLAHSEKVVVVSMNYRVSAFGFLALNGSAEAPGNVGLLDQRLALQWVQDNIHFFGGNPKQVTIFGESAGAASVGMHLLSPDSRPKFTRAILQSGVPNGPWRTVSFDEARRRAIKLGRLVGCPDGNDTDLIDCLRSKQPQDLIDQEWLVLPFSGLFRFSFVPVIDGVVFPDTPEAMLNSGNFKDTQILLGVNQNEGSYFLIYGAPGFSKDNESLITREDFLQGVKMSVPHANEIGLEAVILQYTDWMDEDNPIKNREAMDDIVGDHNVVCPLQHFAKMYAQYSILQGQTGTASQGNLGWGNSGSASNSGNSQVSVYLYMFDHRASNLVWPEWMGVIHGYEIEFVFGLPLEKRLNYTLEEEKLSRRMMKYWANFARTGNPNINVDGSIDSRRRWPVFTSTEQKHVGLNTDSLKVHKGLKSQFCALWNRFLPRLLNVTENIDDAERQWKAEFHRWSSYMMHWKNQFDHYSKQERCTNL

[2] = Selectivity ratio of IC50 for equine serum butyrylcholinesterase to IC50 for Electrophorus electricus acetylcholinesterase

Fc1ccc(C2=CSC3=NC4=C(CNC/C4=C\c4ccc(Cl)cc4)C(c4ccc(Cl)cc4)N23)cc1 (stereo not drawn)
Ratio IC50 [1]: 0.36
IC50 (Cholinesterase): 15.8 µM
IC50 (Acetylcholinesterase): 5.73 µM
Ratio IC50 [2]: 2.75

COc1ccc(C2=CSC3=NC4=C(CNC/C4=C\c4ccccc4OC)C(c4ccccc4OC)N23)cc1 (stereo not drawn)
Ratio IC50 [1]: 0.64
IC50 (Cholinesterase): 18.6 µM
IC50 (Acetylcholinesterase): 12 µM
Ratio IC50 [2]: 1.55

Clc1ccccc1/C=C1\CNCC2=C1N=C1SC=C(c3ccccc3)N1C2c1ccccc1Cl (stereo not drawn)
Ratio IC50 [1]: 0.77
IC50 (Cholinesterase): 2.68 µM
IC50 (Acetylcholinesterase): 2.05 µM
Ratio IC50 [2]: 1.3

Clc1ccc(/C=C2\CNCC3=C2N=C2SC=C(c4ccc(Cl)cc4)N2C3c2ccc(Cl)cc2)cc1 (stereo not drawn)
Ratio IC50 [1]: 0.2
IC50 (Cholinesterase): 27.4 µM
IC50 (Acetylcholinesterase): 5.37 µM
Ratio IC50 [2]: 5.11

Cc1ccc(/C=C2\CNCC3=C2N=C2SC=C(c4ccccc4)N2C3c2ccc(C)cc2)cc1 (stereo not drawn)
Ratio IC50 [1]: 0.31
IC50 (Cholinesterase): 1.71 µM
IC50 (Acetylcholinesterase): 0.53 µM
Ratio IC50 [2]: 3.21

COc1ccccc1/C=C1\CNCC2=C1N=C1SC=C(c3ccccc3)N1C2c1ccccc1OC (stereo not drawn)
Ratio IC50 [1]: 1.03
IC50 (Cholinesterase): 4.1 µM
IC50 (Acetylcholinesterase): 4.23 µM
Ratio IC50 [2]: 0.97

COc1ccc(C2=CSC3=NC4=C(CNC/C4=C\c4ccccc4)C(c4ccccc4)N23)cc1 (stereo not drawn)
Ratio IC50 [1]: 1.52
IC50 (Cholinesterase): 10.4 µM
IC50 (Acetylcholinesterase): 15.9 µM
Ratio IC50 [2]: 0.65

Fc1ccc(C2=CSC3=NC4=C(CNC/C4=C\c4ccccc4)C(c4ccccc4)N23)cc1 (stereo not drawn)
Ratio IC50 [1]: 2.57
IC50 (Cholinesterase): 7.91 µM
IC50 (Acetylcholinesterase): 20.3 µM
Ratio IC50 [2]: 0.39

Fc1ccc(/C=C2\CNCC3=C2N=C2SC=C(c4ccccc4)N2C3c2ccc(F)cc2)cc1 (stereo not drawn)
Ratio IC50 [1]: 1.02
IC50 (Cholinesterase): 3.95 µM
IC50 (Acetylcholinesterase): 4.04 µM
Ratio IC50 [2]: 0.98

S=C1NC2/C(=C/c3ccc(Cl)cc3)CNCC2C(c2ccc(Cl)cc2)N1 (stereo not drawn)
IC50 (Cholinesterase): 6.26 µM
IC50 (Acetylcholinesterase): 2.25 µM

S=C1NC2/C(=C/c3ccccc3Cl)CNCC2C(c2ccccc2Cl)N1 (stereo not drawn)
IC50 (Cholinesterase): 2.91 µM
IC50 (Acetylcholinesterase): 32.3 µM

C1=C(c2ccccc2)N2C(=NC3=C(CNC/C3=C\c3ccccc3)C2c2ccccc2)S1 (stereo not drawn)
Ratio IC50 [1]: 0.84
IC50 (Cholinesterase): 1.74 µM
IC50 (Acetylcholinesterase): 1.47 µM
Ratio IC50 [2]: 1.19

Cc1ccc(/C=C2\CNCC3=C2N=C2SC=C(c4ccc(F)cc4)N2C3c2ccc(C)cc2)cc1 (stereo not drawn)
Ratio IC50 [1]: 1.32
IC50 (Cholinesterase): 4.91 µM
IC50 (Acetylcholinesterase): 6.47 µM
Ratio IC50 [2]: 0.76

COc1ccc(C2=CSC3=NC4=C(CNC/C4=C\c4ccccc4Cl)C(c4ccccc4Cl)N23)cc1 (stereo not drawn)
Ratio IC50 [1]: 0.63
IC50 (Cholinesterase): 12.6 µM
IC50 (Acetylcholinesterase): 7.97 µM
Ratio IC50 [2]: 1.58

COc1ccccc1/C=C1\CNCC2C1NC(=S)NC2c1ccccc1OC (stereo not drawn)
IC50 (Cholinesterase): 1.18 µM
IC50 (Acetylcholinesterase): 0.8 µM

COc1ccc(C2=CSC3=NC4=C(CNC/C4=C\c4ccc(C)cc4)C(c4ccc(C)cc4)N23)cc1 (stereo not drawn)
Ratio IC50 [1]: 0.99
IC50 (Cholinesterase): 10.5 µM
IC50 (Acetylcholinesterase): 10.4 µM
Ratio IC50 [2]: 1.01

COc1ccc(C2=CSC3=NC4=C(CNC/C4=C\c4ccc(F)cc4)C(c4ccc(F)cc4)N23)cc1 (stereo not drawn)
Ratio IC50 [1]: 0.84
IC50 (Cholinesterase): 26.5 µM
IC50 (Acetylcholinesterase): 22.4 µM
Ratio IC50 [2]: 1.18

Cc1ccc(/C=C2\CNCC3C2NC(=S)NC3c2ccc(C)cc2)cc1 (stereo not drawn)
IC50 (Cholinesterase): 6.27 µM
IC50 (Acetylcholinesterase): 37.5 µM

S=C1NC2/C(=C/c3ccccc3)CNCC2C(c2ccccc2)N1 (stereo not drawn)
IC50 (Cholinesterase): 3.78 µM
IC50 (Acetylcholinesterase): 19.3 µM

Clc1ccc(/C=C2\CNCC3=C2N=C2SC=C(c4ccccc4)N2C3c2ccc(Cl)cc2)cc1 (stereo not drawn)
Ratio IC50 [1]: 0.74
IC50 (Cholinesterase): 2.18 µM
IC50 (Acetylcholinesterase): 1.62 µM
Ratio IC50 [2]: 1.35

COc1ccc(C2=CSC3=NC4=C(CNC/C4=C\c4ccc(Cl)cc4)C(c4ccc(Cl)cc4)N23)cc1 (stereo not drawn)
Ratio IC50 [1]: 0.66
IC50 (Cholinesterase): 12.8 µM
IC50 (Acetylcholinesterase): 8.44 µM
Ratio IC50 [2]: 1.52

COc1ccccc1/C=C1\CNCC2=C1N=C1SC=C(c3ccc(Cl)cc3)N1C2c1ccccc1OC (stereo not drawn)
Ratio IC50 [1]: 0.17
IC50 (Cholinesterase): 29.3 µM
IC50 (Acetylcholinesterase): 5.08 µM
Ratio IC50 [2]: 5.76

Fc1ccc(/C=C2\CNCC3=C2N=C2SC=C(c4ccc(F)cc4)N2C3c2ccc(F)cc2)cc1 (stereo not drawn)
Ratio IC50 [1]: 0.83
IC50 (Cholinesterase): 15.8 µM
IC50 (Acetylcholinesterase): 13.2 µM
Ratio IC50 [2]: 1.2

Fc1ccc(/C=C2\CNCC3C2NC(=S)NC3c2ccc(F)cc2)cc1 (stereo not drawn)
IC50 (Cholinesterase): 28.8 µM
IC50 (Acetylcholinesterase): 37.2 µM

Clc1ccc(C2=CSC3=NC4=C(CNC/C4=C\c4ccccc4)C(c4ccccc4)N23)cc1 (stereo not drawn)
Ratio IC50 [1]: 0.54
IC50 (Cholinesterase): 44.3 µM
IC50 (Acetylcholinesterase): 23.9 µM
Ratio IC50 [2]: 1.86

Fc1ccc(C2=CSC3=NC4=C(CNC/C4=C\c4ccccc4Cl)C(c4ccccc4Cl)N23)cc1 (stereo not drawn)
Ratio IC50 [1]: 0.76
IC50 (Cholinesterase): 4.63 µM
IC50 (Acetylcholinesterase): 6.03 µM
Ratio IC50 [2]: 1.3

Cc1ccc(/C=C2\CNCC3=C2N=C2SC=C(c4ccc(Cl)cc4)N2C3c2ccc(C)cc2)cc1 (stereo not drawn)
Ratio IC50 [1]: 0.67
IC50 (Cholinesterase): 32.6 µM
IC50 (Acetylcholinesterase): 21.7 µM
Ratio IC50 [2]: 1.5

Fc1ccc(/C=C2\CNCC3=C2N=C2SC=C(c4ccc(Cl)cc4)N2C3c2ccc(F)cc2)cc1 (stereo not drawn)
Ratio IC50 [1]: 0.46
IC50 (Cholinesterase): 22.2 µM
IC50 (Acetylcholinesterase): 10.3 µM
Ratio IC50 [2]: 2.16

Clc1ccc(C2=CSC3=NC4=C(CNC/C4=C\c4ccccc4Cl)C(c4ccccc4Cl)N23)cc1 (stereo not drawn)
Ratio IC50 [1]: 0.68
IC50 (Cholinesterase): 7.65 µM
IC50 (Acetylcholinesterase): 5.2 µM
Ratio IC50 [2]: 1.47

COc1ccccc1/C=C1\CNCC2=C1N=C1SC=C(c3ccc(F)cc3)N1C2c1ccccc1OC (stereo not drawn)
Ratio IC50 [1]: 0.63
IC50 (Cholinesterase): 8.75 µM
IC50 (Acetylcholinesterase): 5.5 µM
Ratio IC50 [2]: 1.59
